FGF22 binding: binders of recombinant human FGF22 by thermal shift | SYPRO orange fluorescence; percent of sucrose octasulfate shift, DMSO zero | activity (Tm shift, normalised), % at 9.99 µM | actives 1.5% (n = 340,000) | Q9HCT0 | AID 651658;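 active = mean Tm shift, scaled 0 neutral to 100 positive control, at about 1.3% or above, every replicate too, limit read from the data; inconclusive = no clear call, values can overlap the other calls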
rRNA inh HTS: inhibitors of bacterial rRNA selective over humanized ribosomes; E. coli WT GFP vs humanized-ribosome RFP mutants, fluorescence, 24 h; hits give low values; DMSO median 0, no signal -100; GFP signal change (wild-type ribosome), % (no concentration beside the values); actives 1.6% (n = 350,000);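 active = significant combined selectivity score with lowered wild-type GFP, culture density cut under 30%, mutant RFP and density less affected; inactive = any of these conditions unmet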
ERAP1 HTS inh: inhibitors of human ERAP1 aminopeptidase; inhibition, % at 10.7 µM; Q9NZ08; AID 652197; recombinant ERAP1, Leu-AMC fluorescence, 60 min; actives 0.15% (n = 340,000);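 active = mean replicate inhibition of at least 30%, or all replicates individually reaching that 30% level; inactive = mean below 30% and not every replicate reaching it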
Target sequence (Q9NZ08 whole entry, looked up): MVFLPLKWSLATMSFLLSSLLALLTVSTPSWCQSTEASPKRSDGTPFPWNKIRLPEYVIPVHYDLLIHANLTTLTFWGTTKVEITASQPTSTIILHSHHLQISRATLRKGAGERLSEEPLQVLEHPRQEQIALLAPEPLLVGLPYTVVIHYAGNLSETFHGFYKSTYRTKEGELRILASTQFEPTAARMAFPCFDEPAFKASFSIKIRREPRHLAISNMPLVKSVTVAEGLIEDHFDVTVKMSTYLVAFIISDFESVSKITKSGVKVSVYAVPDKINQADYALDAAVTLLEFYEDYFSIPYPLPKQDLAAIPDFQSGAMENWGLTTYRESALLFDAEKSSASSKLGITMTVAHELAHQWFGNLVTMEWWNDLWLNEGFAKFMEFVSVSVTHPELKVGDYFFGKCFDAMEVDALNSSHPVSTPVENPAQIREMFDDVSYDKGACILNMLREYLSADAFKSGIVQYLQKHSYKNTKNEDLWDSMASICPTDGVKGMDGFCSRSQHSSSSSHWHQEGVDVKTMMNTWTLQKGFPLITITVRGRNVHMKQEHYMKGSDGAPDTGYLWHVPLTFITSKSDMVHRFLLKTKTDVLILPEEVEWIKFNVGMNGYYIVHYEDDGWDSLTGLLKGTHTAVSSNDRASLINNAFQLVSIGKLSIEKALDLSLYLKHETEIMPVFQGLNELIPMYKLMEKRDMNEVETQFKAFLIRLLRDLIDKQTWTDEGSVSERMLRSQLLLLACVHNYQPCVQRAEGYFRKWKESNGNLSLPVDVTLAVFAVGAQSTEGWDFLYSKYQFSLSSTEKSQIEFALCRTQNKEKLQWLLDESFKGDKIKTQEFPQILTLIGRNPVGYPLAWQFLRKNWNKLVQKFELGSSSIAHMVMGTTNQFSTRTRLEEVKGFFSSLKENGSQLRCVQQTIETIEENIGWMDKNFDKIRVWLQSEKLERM
Cneo AK release: Cryptococcus neoformans lysis via adenylate kinase release; C. neoformans lysis, adenylate kinase release luminescence, 4 h; normalised: neutral wells 0, clomiphene wells 100; lysis activity, % at 15 µM; actives 0.2% (n = 360,000); AID 651654;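 active = mean lysis activity across replicates of at least 80%, whatever share of replicates individually reach that level; inactive = mean lysis activity below 80%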
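Test system: log-phase Cryptococcus neoformans yeast cells; Quantity: yeast cell density of 5 × 10^6 cells/mL; Buffer or medium: YPD; Doses: single compound concentration per well; Timing: 4 h at 37 °C static, read 1 h later; Measured by: AK luminescence; Read-out basis: lysis from increased AK signal; Control set: Clomiphene as positive control.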
HIV Env fusion: blocks HIV Env-driven cell-cell fusion; actives 1.1% (n = 360,000); HeLa-JRFL Env/CEM21 cell fusion, luciferase; inhibition, % at 12.3 µM;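 active = mean replicate inhibition score of at least 50 and every replicate individually at or above 50; inconclusive = only one of the two criteria met; inactive = mean below 50 and not all replicates reaching 50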
PGC1a acetyl inh: modulators of PGC1a acetylation; U2OS PGC1a acetylation, AlphaScreen anti-acetyl-lysine; with virally co-expressed GCN5 acetyltransferase; inhibition, % at 15.6 µM; actives 0.17% (n = 350,000); AID 651687;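 active = every replicate shows inhibition of at least 40%; inconclusive = mean inhibition at least 40% but some replicate below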
Each line names hits and unclear results; the compound was inactive in the other large screens. This is a sample that favours compounds with a hit; in the whole collection about 3.5% have one here.

CC1CCCN(S(=O)(=O)c2ccc3[nH]c(=O)cc(C(=O)NCCCN4CCCCCC4)c3c2)C1 (stereo unspecified)	none
O=C(N[C@H]1CC[C@H](CCn2cc(-c3ccccn3)nn2)O[C@H]1CO)c1ccc(F)cc1	Cneo AK release 83
Cc1ccc(NC(=O)CN(C)Cc2ccc(Cl)cc2)cc1	rRNA inh HTS -30 (no result: Cneo AK release, PGC1a acetyl inh)
COc1cc(C(=O)NCC2CCCO2)ccc1OCc1ccc(Cl)cc1Cl (stereo unspecified)	HIV Env fusion 67 (no result: Cneo AK release)
CN(C)C=NC(=O)c1cn(-c2ccc(F)cc2)c(=O)c2ccccc12	none (no result: Cneo AK release)
COc1cc2c(cc1OC)C(NC(=O)C(F)(F)F)CNC2=O (stereo unspecified)	FGF22 binding 43 (no result: Cneo AK release)
CSc1ccc(OC2CCCCC2NS(=O)(=O)c2ccc(Cl)cc2)cc1 (stereo unspecified)	none (no result: Cneo AK release, PGC1a acetyl inh)
COc1ccc(-n2nnnc2-c2cccc(OC)c2)cc1	HIV Env fusion 56.4 (no result: FGF22 binding, rRNA inh HTS, ERAP1 HTS inh, PGC1a acetyl inh)
Cc1[nH]n2c(=O)c3c(nc2c1-c1ccc(F)cc1)CCCC3	none (no result: FGF22 binding, Cneo AK release)
O=C(N/N=C/c1ccncc1)c1ccc(-n2cccc2)cc1	none
CCOC(=O)c1c(-c2ccc(-c3ccccc3)cc2)csc1NC(=O)CNCCN(C)C	Cneo AK release 85
COC(=O)C1=C(C)N(CC2CC2)C(=O)N[C@H]1c1ccc(Br)cc1	HIV Env fusion 77 (no result: Cneo AK release, PGC1a acetyl inh)
O=C(CSc1cccc2cccnc12)N/N=C/c1cccc(O)c1	none (no result: rRNA inh HTS, Cneo AK release, PGC1a acetyl inh)
O=C(N/N=C/c1ccc2c(c1)OCO2)C1COc2ccccc2O1 (stereo unspecified)	none (no result: HIV Env fusion)
Cc1cccc(C(=O)N[C@H](C(=O)Nc2ncc(C)s2)C(C)C)c1	none (no result: Cneo AK release, PGC1a acetyl inh)
O=C(C[C@@H]1CC[C@@H]2[C@H](COC[C@H](O)CN2S(=O)(=O)c2cccc(Cl)c2)O1)Nc1ccc(-c2ccccc2)cc1	none (no result: HIV Env fusion)
COc1ccc(NS(=O)(=O)c2cc([N+](=O)[O-])ccc2N/N=C/c2c(C)[nH]c3ccccc23)cc1	none
Cc1cccc(Nc2nc(N)nc(-c3oc4ccccc4c3C)n2)c1	FGF22 binding 39 (no result: ERAP1 HTS inh)
O=C(COc1ccc(S(=O)(=O)N2CCOCC2)cc1)NCCc1ccc(Cl)cc1	FGF22 binding 43
CCn1c(C)nc2cc(C(=O)NNC(=S)Nc3ccccc3OC)ccc21	rRNA inh HTS -20 (no result: Cneo AK release, PGC1a acetyl inh)
Cc1cc(Nc2cccc(F)c2)n2c(n1)nc1ccccc12	none (no result: HIV Env fusion)
CCCCC1(Cc2cccc([N+](=O)[O-])c2)C(=O)N(c2ccccc2)N(c2ccccc2)C1=O	HIV Env fusion 120 (no result: FGF22 binding, rRNA inh HTS, ERAP1 HTS inh)
COc1cccc(NC(=O)CN(C)C(=O)c2cc3c(s2)CCC(C)C3)c1 (stereo unspecified)	none (no result: PGC1a acetyl inh)
CCCc1cc(=O)n2[nH]c(C)nc2n1	none (no result: FGF22 binding, rRNA inh HTS, ERAP1 HTS inh)
CCCn1nc(C(=O)N2CCN(c3ccccn3)CC2)c2ccccc2c1=O	FGF22 binding 44.1
CCC(=O)Nc1cc(C(=O)O)ccc1Sc1ccc(Cl)cc1	FGF22 binding 44
COc1ccc(/C=C(\NC(=O)c2ccc([N+](=O)[O-])cc2)C(=O)NCCN2CCOCC2)cc1	none (no result: PGC1a acetyl inh)
C=CCNC(=O)CSc1nc2cc(C(=O)OCC)ccc2n1CC	rRNA inh HTS -43 (no result: HIV Env fusion)
COC(=O)c1ccccc1S(=O)(=O)NNC(=O)C1COc2ccccc2O1 (stereo unspecified)	none
COC(=O)[C@]1(C)N[C@H](CN(C)C(=O)c2ccc(C(C)(C)C)cc2)[C@@H]2C(=O)N(Cc3ccccc3)C(=O)[C@@H]21	FGF22 binding 43 (no result: PGC1a acetyl inh)
O=C(C[C@@H]1C[C@@H]2c3cc(NC(=O)Nc4ccc(F)cc4)ccc3O[C@@H]2[C@H](CO)O1)NCC1CC1	none (no result: ERAP1 HTS inh, HIV Env fusion)
N#C/C(=N/O)c1nc(-c2ccc(F)cc2)cs1	rRNA inh HTS -41 (no result: Cneo AK release, PGC1a acetyl inh)
CSc1nc2ccc(NC(=O)C3=NNC(=O)CC3)cc2s1	FGF22 binding 43.3 (no result: Cneo AK release)
O=C(CSc1nc2ccc([N+](=O)[O-])cc2[nH]1)NCCc1ccccc1	rRNA inh HTS -28 (no result: Cneo AK release, HIV Env fusion)
COc1ccc(NC(=O)N2CCN(c3nc(-c4cccc(OC)c4)cs3)CC2)cc1	HIV Env fusion 63 (no result: FGF22 binding, rRNA inh HTS, ERAP1 HTS inh)
CCOc1ccc(CN2CCNC(=O)C2CC(=O)N(C)C2CCCCC2)cc1 (stereo unspecified)	none
